Laboratory results: ChEMBL document CHEMBL1156234, “Novel 4-(piperidin-4-yl)-1-hydroxypyrazoles as gamma-aminobutyric acid(A) receptor ligands: synthesis, pharmacology, and structure-activity relationships” (J Med Chem, 2010)

What was measured:
[1] = molecular target: T1, GABA-A receptor; alpha-1/beta-2/gamma-2 (Homo sapiens, UniProt P14867+P18507+P47870); experiment: Antagonist activity at human GABAA alpha-1-beta-2-gamma-2 receptor expressed in mouse tsA201 cells by FMP red assay; format: functional, cell-based
T1 sequence (P14867 whole entry): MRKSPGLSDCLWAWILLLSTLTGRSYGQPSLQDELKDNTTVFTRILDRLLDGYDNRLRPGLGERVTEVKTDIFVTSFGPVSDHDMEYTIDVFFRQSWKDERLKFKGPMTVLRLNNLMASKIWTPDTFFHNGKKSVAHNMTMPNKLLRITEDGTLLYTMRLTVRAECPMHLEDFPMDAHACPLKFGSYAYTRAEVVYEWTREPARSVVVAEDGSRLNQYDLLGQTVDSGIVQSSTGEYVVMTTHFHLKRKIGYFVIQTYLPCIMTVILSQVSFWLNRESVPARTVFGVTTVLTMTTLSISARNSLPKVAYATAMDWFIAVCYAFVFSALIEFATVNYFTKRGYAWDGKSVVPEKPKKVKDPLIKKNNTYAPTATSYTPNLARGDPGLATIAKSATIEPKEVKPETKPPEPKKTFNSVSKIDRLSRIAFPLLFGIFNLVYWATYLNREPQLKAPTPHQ
T1 sequence (P47870 whole entry): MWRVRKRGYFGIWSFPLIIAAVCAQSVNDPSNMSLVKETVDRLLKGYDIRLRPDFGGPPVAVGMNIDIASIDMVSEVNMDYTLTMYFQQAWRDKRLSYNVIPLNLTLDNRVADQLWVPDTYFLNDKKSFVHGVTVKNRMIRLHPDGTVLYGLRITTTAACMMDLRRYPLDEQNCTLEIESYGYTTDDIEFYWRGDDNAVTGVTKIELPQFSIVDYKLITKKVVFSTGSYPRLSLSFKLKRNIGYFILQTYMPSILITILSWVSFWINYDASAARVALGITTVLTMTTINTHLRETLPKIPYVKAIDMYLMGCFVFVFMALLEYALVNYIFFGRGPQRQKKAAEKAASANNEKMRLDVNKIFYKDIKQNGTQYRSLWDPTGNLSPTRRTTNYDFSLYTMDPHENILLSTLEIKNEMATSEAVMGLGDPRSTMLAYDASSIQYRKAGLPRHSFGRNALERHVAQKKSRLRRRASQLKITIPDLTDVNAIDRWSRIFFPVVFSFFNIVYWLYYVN
T1 sequence (P18507 whole entry): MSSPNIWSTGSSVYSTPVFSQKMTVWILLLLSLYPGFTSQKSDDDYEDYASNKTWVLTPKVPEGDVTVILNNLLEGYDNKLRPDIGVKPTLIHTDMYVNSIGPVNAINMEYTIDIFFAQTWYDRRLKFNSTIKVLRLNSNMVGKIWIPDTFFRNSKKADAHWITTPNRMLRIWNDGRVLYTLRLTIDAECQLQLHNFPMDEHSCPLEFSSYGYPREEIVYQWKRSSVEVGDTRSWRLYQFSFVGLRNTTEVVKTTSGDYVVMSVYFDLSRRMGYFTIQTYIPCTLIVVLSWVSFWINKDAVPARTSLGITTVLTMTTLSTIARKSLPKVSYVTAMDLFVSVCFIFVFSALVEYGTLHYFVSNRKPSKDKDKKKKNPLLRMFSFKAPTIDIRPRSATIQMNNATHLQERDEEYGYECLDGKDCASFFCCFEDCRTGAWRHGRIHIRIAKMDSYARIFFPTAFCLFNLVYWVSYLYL
In short: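 Human α1β2γ2S GABAA receptor transiently expressed in tsA201 cells; FLIPR membrane potential (FMP) red assay. […] Compounds tested up to 500 μM. Values given as IC50 [pIC50 ± SEM].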

[2] = Displacement of [3H]muscimol from GABAA in rat synaptic membrane by scintillation counting; format: cell membranes
In short: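 Rat brain synaptic membrane preparations; native GABAA receptor binding measured by displacement of [3H]muscimol. Ki reported as mean [mean pKi ± SEM] of three to four independent experiments.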

[3] = molecular target: T1, GABA-A receptor; alpha-1/beta-2/gamma-2; experiment: Agonist activity at human GABAA alpha-1-beta-2-gamma-2 receptor expressed in mouse tsA201 cells at < 500 uM by FMP red assay; format: functional, cell-based
In short: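 Human α1β2γ2S GABA-A receptor transiently expressed in tsA201 cells; agonist-mode FLIPR membrane potential (FMP) red assay measuring the fluorescence change in membrane potential; compounds tested at concentrations up to 500 μM.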

[4] = Displacement of [3H]muscimol from GABAA in rat synaptic membrane in presence of 10% DMSO by scintillation counting; format: cell membranes

For `Br.Cc1nn(O)cc1C1CCNCC1`, the IC50 [1] was 66000 nM, the Ki [2] was 5000 nM and the pKi [2] was 5.31.
`Cl.On1cc(C2CCNCC2)c(Cc2ccccc2)n1` gave an IC50 [1] of 8300 nM, a Ki [2] of 360 nM and a pKi [2] of 6.45.
For `Cl.On1cc(C2CCNCC2)cn1`, the Ki [2] was 10000 nM, the pKi [2] was 4.99 and the IC50 ([3]; read-out: IC50) was > 500000 nM. The IC50 ([3]; read-out: pIC50 (converted)) was > 501000 nM.
Compound `Cl.On1nc(-c2ccccc2)c(C2CCNCC2)c1Cc1ccc2ccccc2c1` has an IC50 [1] of 3200 nM, a Ki [4] of 1500 nM and a pKi [4] of 5.84.
For `Br.On1ncc(C2CCNCC2)c1-c1ccccc1`, the IC50 [1] was 150 nM, the Ki [2] was 22 nM and the pKi [2] was 7.65.
`Cl.On1ncc(C2CCNCC2)c1-c1cccc(-c2ccccc2)c1` showed an IC50 [1] of 24 nM.
`Cl.On1cc(C2CCNCC2)c(-c2cccc(-c3ccccc3)c2)n1` gave an IC50 [1] of 210 nM, a Ki [2] of 30 nM and a pKi [2] of 7.55.
`Br.On1nc(Cc2ccc3ccccc3c2)c(C2CCNCC2)c1-c1ccccc1` showed a Ki [4] of 22 nM and a pKi [4] of 7.66.
In the case of `Oc1noc(C2CCNCC2)c1-c1ccccc1`, the Ki [2] is reported as 220 nM.
In the case of `Cl.On1ncc(C2CCNCC2)c1Cc1ccc2ccccc2c1Br`, the IC50 [1] is reported as 480 nM, the Ki [4] is reported as 9.5 nM and the pKi [4] is reported as 8.07.
In the case of `Cc1ccccc1-c1nn(O)cc1C1CCNCC1.Cl`, the IC50 [1] is reported as 2600 nM, the Ki [2] is reported as 670 nM and the pKi [2] is reported as 6.17.
For `Oc1noc(C2CCNCC2)c1Cc1ccc2ccccc2c1Br`, the Ki [2] was 10 nM.
With `Br.On1cc(C2CCNCC2)c(-c2ccccc2)n1` the IC50 [1] was 1900 nM, the Ki [2] was 270 nM and the pKi [2] was 6.57.
`Cc1cccc(-c2nn(O)cc2C2CCNCC2)c1.Cl` showed an IC50 [1] of 1900 nM, a Ki [2] of 240 nM and a pKi [2] of 6.62.
`Br.On1cc(C2CCNCC2)c(Cc2ccc3ccccc3c2)n1` showed an IC50 [1] of 170 nM, a Ki [2] of 3 nM and a pKi [2] of 8.55.
With `Br.On1cc(C2CCNCC2)c(-c2ccc(-c3ccccc3)cc2)n1` the IC50 [1] was 1400 nM, the Ki [2] was 420 nM and the pKi [2] was 6.39.
Work on `Br.Cc1ccc(-c2nn(O)cc2C2CCNCC2)cc1` yielded an IC50 [1] of 1400 nM, a Ki [2] of 320 nM and a pKi [2] of 6.5.
`Oc1noc(C2CCNCC2)c1Cc1ccc2ccccc2c1` showed an IC50 [1] of 1800 nM and a Ki [2] of 49 nM.
`Cl.On1ncc(C2CCNCC2)c1Cc1ccc2ccccc2c1` gave an IC50 [1] of 790 nM, a Ki [2] of 33 nM and a pKi [2] of 7.48.
Work on `Oc1noc(C2CCNCC2)c1-c1cccc(-c2ccccc2)c1` yielded an IC50 [1] of 78 nM and a Ki [2] of 10 nM.
